Data on 15 compounds can be found in ChEMBL document CHEMBL4673378, “Investigating the effects of the core nitrogen atom configuration on the thermodynamic solubility of 6,5-bicyclic heterocycles” (Bioorg Med Chem Lett, 2021).

What all share (format): physicochemical
The nature of data set [1]: Ionization constant, pKa of the compound.
The nature of data set [2]: Thermodynamic solubility of compound in SLF at pH 6.9 using crystalline form of sample. To be noted: read-out: Therm_solubility. The procedure, abridged: (§1)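 Thermodynamic solubility was measured from solid in Simulated Lung Fluid, buffered at pH 6.9 and containing 0.75 mM lecithin plus bovine serum albumin, reported in μg/mL. Runs were at least duplicate unless otherwise footnoted. Amorphous or crystalline material was used, as the line states.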

A short description of data set [3]: Melting point of the compound using crystalline form of sample.
A short description of data set [4]: Kinetic solubility of the compound at pH 7.4 using crystalline form of sample. The conditions noted are these: read-out: Kinetic_solubility. The procedure, abridged: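 Solubility at pH 7.4 measured from a 10 mM DMSO stock (stock concentration) of crystalline material, reported in μg/mL. Runs were at least duplicate unless otherwise footnoted.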
Data set [5] in a line: Lipophilicity, log D of the compound at pH 7.4 by chromatographic reverse phase method. To be noted: reverse phase chromatography.
A short description of data set [6]: Thermodynamic solubility of compound in FaSSIF at pH 6.5 using crystalline form of sample. The conditions noted are these: read-out: Therm_solubility. In a few lines:
(§2)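 Thermodynamic solubility in Fasted State Simulated Intestinal Fluid, buffered at pH 6.5 and containing 0.75 mM lecithin, reported in μg/mL. Runs were at least duplicate unless otherwise footnoted. Solid form was amorphous or crystalline, as the line states.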

A short description of data set [7]: Melting point of the compound using amorphous form of sample.
A short description of data set [8]: Thermodynamic solubility of compound in SLF at pH 6.9 using amorphous form of sample. The conditions noted are these: read-out: Therm_solubility. The procedure, abridged:
as §1

Data set [9] can be described thus: Thermodynamic solubility of compound in FaSSIF at pH 6.5 using amorphous form of sample. To be noted: read-out: Therm_solubility. In a few lines:
as §2

The structures appear in SMILES notation. In brackets after ≈: the same amount, converted by molar mass. Bounds are passed on as bounds.

On to `COc1ccc(-c2c(C)nc3c(NCc4cccnc4)cc(C)cn23)cc1OC`, for which the pKa in [1] was determined as 6.5. For the same compound, the figures for the solubility thermodynamic in [2] and in [6] were 33 µg/mL (≈ 84.9 µM) and 109 µg/mL (≈ 281 µM), respectively. Also, the Tm in [3] was found to be 85 °C. For the same compound, the solubility kinetic in [4] is 86 µg/mL (≈ 221 µM). This compound also displayed a chromatographic logD in data set [5] of 4.9.

Take `COc1ccc(-c2c(C)nn3c(NCc4cccnc4)nc(C)cc23)cc1OC`: the pKa in [1] came to 2.8. For the same compound, the solubility thermodynamic turned out to be 6 µg/mL (≈ 15.4 µM) in data set [2] and 31 µg/mL (≈ 79.6 µM) in [6]. Also, the Tm in data set [3] worked out at 101 °C. In addition, the solubility kinetic in data set [4] stood at 35 µg/mL (≈ 89.9 µM). The chromatographic logD in [5] is 5.5.

For `COc1ccc(-c2c(C)nn3c(NCC4CCOCC4)cc(C)nc23)cc1OC`, the pKa in [1] was determined as 5.7. In addition, the solubility thermodynamic came out at 18 µg/mL (≈ 45.4 µM) in data set [2] and 25 µg/mL (≈ 63.1 µM) in data set [6]. For the same compound, the Tm in data set [3] is 157 °C. In addition, in data set [4], the solubility kinetic was more than 180 µg/mL. This compound registered a chromatographic logD in data set [5] of 5.2.

Regarding `COc1ccc(-c2c(C)nc3c(NCC4CCOCC4)nc(C)cn23)cc1OC`, the Tm in data set [7] came out at 93 °C. This compound also registered a pKa in [1] of 5.6. Besides, the solubility kinetic in data set [4] is 99 µg/mL (≈ 250 µM). Also, the figures for the solubility thermodynamic in [8] and in data set [9] were 10 µg/mL (≈ 25.2 µM) and 7 µg/mL (≈ 17.7 µM), respectively. The same compound registered a chromatographic logD in data set [5] of 5.2.

The compound `COc1ccc(-c2c(C)nn3c(NCc4ccc(N(C)C)cc4)cc(C)nc23)cc1OC` displayed a pKa in data set [1] of 5.4. Further, the solubility thermodynamic came to 1 µg/mL (≈ 2.32 µM) in data set [2] and 15 µg/mL (≈ 34.8 µM) in [6]. Moreover, the Tm in data set [3] was 238 °C. Also, in [4], the solubility kinetic came to 79 µg/mL (≈ 183 µM). Also, in [5], the chromatographic logD is 3.7.

`COc1ccc(-c2c(C)nn3c(NCc4ccc(C(N)=O)cc4)nc(C)cc23)cc1OC` yielded a pKa in data set [1] of 3.8. Further, the solubility thermodynamic was less than 6 µg/mL in [2] and 5 µg/mL (≈ 11.6 µM) in [6]. Also, the Tm in [3] stood at 194 °C. Further, in [4], the solubility kinetic is 19 µg/mL (≈ 44 µM). The compound also yielded a chromatographic logD in data set [5] of 4.8.

With `COc1ccc(-c2c(C)nc3c(NCc4ccc(C(N)=O)cc4)nc(C)cn23)cc1OC`, the Tm in data set [7] is 191 °C. This compound gave a pKa in [1] of 5. In [4], the solubility kinetic was found to be 53 µg/mL (≈ 123 µM). Further, the solubility thermodynamic was 9 µg/mL (≈ 20.9 µM) in data set [8] and 32 µg/mL (≈ 74.2 µM) in [9]. In data set [5], this compound registered a chromatographic logD of 3.9.

Compound `COc1ccc(-c2c(C)nc3c(NCc4ccc(C(N)=O)cc4)cc(C)cn23)cc1OC` showed a pKa in data set [1] of 6.6. Also, the solubility thermodynamic amounted to 2 µg/mL (≈ 4.65 µM) in data set [2] and 6 µg/mL (≈ 13.9 µM) in data set [6]. In addition, the Tm in data set [3] turned out to be 203 °C. In data set [4], the solubility kinetic is 29 µg/mL (≈ 67.4 µM). The compound further came in with a chromatographic logD in data set [5] of 4.3.

As to `COc1ccc(-c2c(C)nc3c(NCC4CCOCC4)cc(C)cn23)cc1OC`, the pKa in [1] worked out at 6.7. The solubility thermodynamic in data set [2] amounted to 29 µg/mL (≈ 73.3 µM); in data set [6], 233 µg/mL (≈ 589 µM). Also, the Tm in data set [3] is 90 °C. For the same compound, in data set [4], the solubility kinetic amounted to 64 µg/mL (≈ 162 µM). In data set [5], this compound returned a chromatographic logD of 6.

In data set [1], `COc1ccc(-c2c(C)nn3c(NCc4cccnc4)cc(C)nc23)cc1OC` returned a pKa of 5.4. The solubility thermodynamic in data set [2] turned out to be 39 µg/mL (≈ 100 µM); in [6] it was 141 µg/mL (≈ 362 µM). Further, in data set [3], the Tm is 149 °C. Besides, the solubility kinetic in data set [4] was more than 107 µg/mL. In addition, the chromatographic logD in data set [5] turned out to be 4.3.

On to `COc1ccc(-c2c(C)nn3c(NCc4ccc(N(C)C)cc4)nc(C)nc23)cc1OC`, for which the pKa in data set [1] was 2.9. Further, the results for the solubility thermodynamic in data set [2] and in [6] were 10 µg/mL (≈ 23.1 µM) and 32 µg/mL (≈ 74 µM), respectively. The Tm in data set [3] came to 167 °C. Also, the solubility kinetic in data set [4] came out at 19 µg/mL (≈ 43.9 µM). Besides, the chromatographic logD in [5] worked out at 3.9.

`COc1ccc(-c2c(C)nc3c(NCc4cccnc4)nc(C)cn23)cc1OC`: the Tm in [7] was determined as 128 °C. For the same compound, the pKa in data set [1] was determined as 5.3. In [4], the solubility kinetic worked out at 67 µg/mL (≈ 172 µM). For the same compound, the solubility thermodynamic in data set [8] was determined as 58 µg/mL (≈ 149 µM); in data set [9] it was 335 µg/mL (≈ 860 µM). This compound also showed a chromatographic logD in [5] of 4.5.

Compound `COc1ccc(-c2c(C)nn3c(NCc4cccnc4)nc(C)nc23)cc1OC` displayed a pKa in data set [1] of 2.5. In addition, the solubility thermodynamic in data set [2] and in data set [6] was 36 µg/mL (≈ 92.2 µM) throughout. For the same compound, the Tm in data set [3] is 149 °C. Further, the solubility kinetic in data set [4] was more than 150 µg/mL. Besides, the chromatographic logD in [5] turned out to be 4.5.

In turn, `COc1ccc(-c2c(C)nn3c(NCC4CCOCC4)nc(C)nc23)cc1OC` displayed a pKa in [1] of 3.1. Further, the solubility thermodynamic in [2] was determined as 18 µg/mL (≈ 45.3 µM); in [6] it was 29 µg/mL (≈ 73 µM). Also, the Tm in [3] stood at 143 °C. Moreover, the solubility kinetic in [4] is more than 165 µg/mL. The chromatographic logD in [5] is 5.1.

As for `COc1ccc(-c2c(C)nn3c(NCC4CCOCC4)nc(C)cc23)cc1OC`, the pKa in data set [1] stood at 4.4. The figures for the solubility thermodynamic in [2] and in data set [6] were 3 µg/mL (≈ 7.57 µM) and 13 µg/mL (≈ 32.8 µM), respectively. For the same compound, in [3], the Tm is 104 °C. Besides, the solubility kinetic in data set [4] turned out to be 44 µg/mL (≈ 111 µM). In data set [5], this compound displayed a chromatographic logD of 6.4.
